Active and inactive are the calls of the source. The rule behind the calls is not given here.
How the values were obtained:
[1] = target: T1, Fatty-acid amide hydrolase 1 (Homo sapiens, UniProt O00519); assay: Inhibition of human FAAH expressed in COS7 cell membranes pre-incubated for 10 mins before [3H]-AEA substrate addition by liquid scintillation counting; set-up: species or system COS-7
T1 sequence (O00519 whole entry): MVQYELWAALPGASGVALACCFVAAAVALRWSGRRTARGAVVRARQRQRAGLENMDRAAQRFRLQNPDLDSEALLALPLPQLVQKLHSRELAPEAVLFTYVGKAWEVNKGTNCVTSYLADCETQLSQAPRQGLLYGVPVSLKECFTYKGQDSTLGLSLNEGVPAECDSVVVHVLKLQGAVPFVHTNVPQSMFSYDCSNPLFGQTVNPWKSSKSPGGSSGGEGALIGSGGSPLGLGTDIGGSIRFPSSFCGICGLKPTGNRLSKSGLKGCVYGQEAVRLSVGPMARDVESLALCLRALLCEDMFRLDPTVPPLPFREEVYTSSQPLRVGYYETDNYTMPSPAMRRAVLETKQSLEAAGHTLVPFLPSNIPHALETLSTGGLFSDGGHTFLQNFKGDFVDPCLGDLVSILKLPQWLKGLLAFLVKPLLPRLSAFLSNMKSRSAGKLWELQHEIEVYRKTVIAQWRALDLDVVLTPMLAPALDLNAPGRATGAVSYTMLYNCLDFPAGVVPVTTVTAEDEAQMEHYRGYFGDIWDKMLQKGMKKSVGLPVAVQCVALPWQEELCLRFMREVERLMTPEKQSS

[2] = target: T2, Monoglyceride lipase (Homo sapiens, UniProt Q99685); assay: Inhibition of human MAGL expressed in HEK293 cells pre-incubated for 10 mins before 2-AG substrate addition by HPLC method; assay type: cell-based
T2 sequence (Q99685 whole entry): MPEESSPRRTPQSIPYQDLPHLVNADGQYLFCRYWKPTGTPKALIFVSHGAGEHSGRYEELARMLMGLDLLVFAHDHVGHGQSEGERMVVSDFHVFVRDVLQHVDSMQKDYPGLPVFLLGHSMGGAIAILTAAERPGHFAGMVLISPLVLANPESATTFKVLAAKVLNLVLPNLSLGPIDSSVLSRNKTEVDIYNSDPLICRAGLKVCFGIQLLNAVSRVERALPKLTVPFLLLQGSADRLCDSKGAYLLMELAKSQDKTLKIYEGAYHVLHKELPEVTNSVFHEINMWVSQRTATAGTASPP
In short: (§1)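 Lysates of hMAGL-overexpressing HEK293 cells in 50 mM Tris–HCl pH 7.4 with 1 mM EDTA. After a 10 min preincubation with inhibitor or DMSO, 2-AG was added (final 50 µM) and incubated 10 min at 37 °C. The reaction was stopped and samples centrifuged. Arachidonic acid formation and 2-AG depletion were measured by HPLC. Replicates as for the FAAH assay.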

[3] = target: T3, Monoacylglycerol lipase ABHD6 (Homo sapiens) (UniProt Q9BV23); assay: Inhibition of human ABHD6 expressed in HEK293 cells assessed as remaining enzyme activity by measuring reduction in glycerol production from 1-AG hydrolysis at 1 uM pre-incubated for 30 mins before 1-AG substrate addition and measured 90 mins post substrate addition by fluorescence method; assay type: cell-based
T3 sequence (whole entry): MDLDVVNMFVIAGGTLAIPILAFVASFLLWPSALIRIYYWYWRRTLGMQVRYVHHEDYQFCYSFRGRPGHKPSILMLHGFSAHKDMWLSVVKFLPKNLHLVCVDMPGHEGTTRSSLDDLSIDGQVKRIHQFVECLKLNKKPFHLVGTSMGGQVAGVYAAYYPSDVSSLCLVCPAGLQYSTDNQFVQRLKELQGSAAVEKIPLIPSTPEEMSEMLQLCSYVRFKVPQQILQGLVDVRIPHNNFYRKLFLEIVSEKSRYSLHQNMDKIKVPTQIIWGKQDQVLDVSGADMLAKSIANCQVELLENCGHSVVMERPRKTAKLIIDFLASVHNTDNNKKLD
In short: (§2)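 hABHD6-HEK293 lysates pretreated 30 min with DMSO or inhibitor, then given 1-AG (12.5 µM final). Glycerol release was followed kinetically by fluorescence (emission 590 nm). Blanks without lysate were subtracted. IC50 was taken at the 90 min time point by nonlinear fitting of dose–response curves.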

[4] = target: T4, Lysophosphatidylserine lipase ABHD12 (Homo sapiens) (UniProt Q8N2K0); assay: Inhibition of human ABHD12 expressed in HEK293 cells assessed as remaining enzyme activity at 1 uM pre-incubated for 10 mins before 2-AG substrate addition by HPLC method; assay type: cell-based
T4 sequence (whole entry): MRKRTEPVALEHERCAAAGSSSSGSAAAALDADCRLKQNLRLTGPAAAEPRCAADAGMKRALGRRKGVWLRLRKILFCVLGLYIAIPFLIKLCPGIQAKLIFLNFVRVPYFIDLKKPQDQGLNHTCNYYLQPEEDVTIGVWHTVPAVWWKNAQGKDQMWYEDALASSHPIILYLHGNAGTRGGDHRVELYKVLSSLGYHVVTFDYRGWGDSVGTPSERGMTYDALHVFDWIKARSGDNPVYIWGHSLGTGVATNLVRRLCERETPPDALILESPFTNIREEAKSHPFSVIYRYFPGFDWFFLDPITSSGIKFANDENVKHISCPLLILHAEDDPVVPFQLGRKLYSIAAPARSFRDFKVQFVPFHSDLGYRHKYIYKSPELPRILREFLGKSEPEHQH

[5] = target: T5, Fatty-acid amide hydrolase 1 (Homo sapiens) (UniProt O00519); assay: Inhibition of human FAAH expressed in COS7 cell membranes at 10 uM pre-incubated for 10 mins before [3H]-AEA substrate addition by liquid scintillation counting; details: COS-7
T5 sequence (whole entry): T1 sequence (O00519 whole entry)

[6] = target: T6, Monoglyceride lipase (Homo sapiens) (UniProt Q99685); assay: Inhibition of human MAGL expressed in HEK293 cells at 10 uM pre-incubated for 10 mins before 2-AG substrate addition by HPLC method; assay type: cell-based; in short: as §1
T6 sequence (whole entry): T2 sequence (Q99685 whole entry)

[7] = target: T7, Monoacylglycerol lipase ABHD6 (Homo sapiens, UniProt Q9BV23); assay: Inhibition of human ABHD6 expressed in HEK293 cells assessed as reduction in glycerol production from 1-AG hydrolysis pre-incubated for 30 mins before 1-AG substrate addition and measured 90 mins post substrate addition by fluorescence method; assay type: cell-based; in short: as §2
T7 sequence (Q9BV23 whole entry): T3 sequence (whole entry)

[8] = target: Cannabinoid receptor 1 (Rattus norvegicus) (UniProt P20272); details: Cerebellum, Membrane, 1 uM
Cannabinoid receptor 1 (Rattus norvegicus), sequence (P20272 whole entry): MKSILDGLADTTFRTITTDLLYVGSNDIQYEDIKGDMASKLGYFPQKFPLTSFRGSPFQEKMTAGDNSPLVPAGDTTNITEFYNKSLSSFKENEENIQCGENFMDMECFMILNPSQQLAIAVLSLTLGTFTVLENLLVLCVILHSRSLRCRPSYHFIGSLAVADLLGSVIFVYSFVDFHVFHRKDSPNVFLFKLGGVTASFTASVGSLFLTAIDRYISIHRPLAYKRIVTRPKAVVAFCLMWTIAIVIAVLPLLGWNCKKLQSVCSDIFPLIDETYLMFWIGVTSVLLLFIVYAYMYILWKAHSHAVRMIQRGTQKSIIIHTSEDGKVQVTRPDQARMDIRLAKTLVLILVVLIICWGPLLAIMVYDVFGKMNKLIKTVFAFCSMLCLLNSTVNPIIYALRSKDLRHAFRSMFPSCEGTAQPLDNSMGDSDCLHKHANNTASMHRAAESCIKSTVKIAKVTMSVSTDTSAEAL

[9] = target: T7, Monoacylglycerol lipase ABHD6; assay: Inhibition of human ABHD6 expressed in HEK293 cells at 1 uM pre-incubated for 10 mins before 2-AG substrate addition followed by rapid 40 fold compound dilution measured after 10 mins by HPLC method; assay type: cell-based
[10] = target: T7, Monoacylglycerol lipase ABHD6; assay: Inhibition of human ABHD6 expressed in HEK293 cells at 1 uM pre-incubated for 10 mins before 2-AG substrate addition followed by rapid 40 fold compound dilution measured after 30 mins by HPLC method; assay type: cell-based
[11] = target: T7, Monoacylglycerol lipase ABHD6; assay: Inhibition of human ABHD6 expressed in HEK293 cells at 1 uM pre-incubated for 10 mins before 2-AG substrate addition followed by rapid 40 fold compound dilution measured after 60 mins by HPLC method; assay type: cell-based
[12] = target: T7, Monoacylglycerol lipase ABHD6; assay: Inhibition of human ABHD6 expressed in HEK293 cells at 1 uM pre-incubated for 10 mins before 2-AG substrate addition followed by rapid 40 fold compound dilution measured after 90 mins by HPLC method; assay type: cell-based

| Activity [3] | inhibition [4] | inhibition [5] | inhibition [6] | inhibition [3] | SMILES | further results |
| --- | --- | --- | --- | --- | --- | --- |
| 63% | inactive | inactive | 23% |  | COc1nn(Cc2cccc(C#N)c2)c(=O)o1 |  |
| 60% |  |  | inactive |  | COc1nn(Cc2ccccc2Oc2ccccc2)c(=O)o1 |  |
|  | inactive | 23% | 8% | inactive | COc1nn(Cc2ccccc2-c2ccccc2)c(=O)o1 |  |
|  | inactive | 8% | 4% | inactive | COc1nn(Cc2ccccc2N)c(=O)o1 |  |
|  | inactive | inactive | inactive | inactive | COc1nn(Cc2ccccc2NC(=O)c2ccccc2)c(=O)o1 |  |
|  | inactive |  |  | inactive | COc1nn(Cc2ccc(OCc3ccccc3)cc2)c(=O)o1 | IC50 ([1]; read-out: IC50): 0.41 µM; IC50 ([1]; read-out: pIC50 (converted)): 0.407 µM; IC50 ([2]; read-out: IC50): 0.52 µM |
|  | inactive | 10% | 15% | inactive | CCOc1nn(Cc2cccc(N)c2)c(=O)o1 |  |
| 53% | inactive |  |  |  | COc1nn(Cc2cccc(OCc3ccccc3)c2)c(=O)o1 | IC50 ([1]; read-out: IC50): 1.51 µM; IC50 ([1]; read-out: pIC50 (converted)): 1.51 µM; IC50 ([2]; read-out: IC50): 3.23 µM |
|  | inactive | 12% | 48% |  | COc1nn(Cc2cccc(C(F)(F)F)c2)c(=O)o1 | IC50 [7]: 0.87 µM |
|  |  |  |  | inactive | COc1nn([C@@H](C)c2ccc(CC(C)C)cc2)c(=O)o1 |  |
|  |  |  |  | inactive | COc1nn(Cc2ccc(CC(C)C)cc2)c(=O)o1 |  |
|  | inactive | 20% | 7% |  | COC(=O)c1cccc(Cn2nc(OC)oc2=O)c1 | IC50 [7]: 0.45 µM |
| 64% | inactive | 35% | 11% |  | COc1nn(Cc2cccc3ccccc23)c(=O)o1 |  |
|  | inactive |  | 15% | inactive | COC(=O)c1ccc(Cn2nc(OC)oc2=O)cc1 | IC50 ([1]; read-out: IC50): 6.76 µM; IC50 ([1]; read-out: pIC50 (converted)): 6.76 µM |
|  | inactive | 11% | 3% | inactive | COc1nn(Cc2ccccc2NC(C)=O)c(=O)o1 |  |
| 61% |  | inactive | inactive |  | COc1nn(Cc2ccccc2)c(=O)o1 |  |
|  | inactive | 34% | 23% | inactive | COc1nn(Cc2ccc(N)cc2)c(=O)o1 |  |
| 65% | inactive | 7% | 32% |  | COc1nn(Cc2cccc([N+](=O)[O-])c2)c(=O)o1 |  |
|  | inactive |  | inactive | inactive | COc1nn(Cc2ccc3ccccc3c2)c(=O)o1 | IC50 ([1]; read-out: IC50): 3.98 µM; IC50 ([1]; read-out: pIC50 (converted)): 3.98 µM |

The next lines start with the molecule.

| SMILES | Activity [3] | inhibition [4] | inhibition [5] | inhibition [6] | inhibition [3] | further results |
| --- | --- | --- | --- | --- | --- | --- |
| COc1nn(Cc2ccc(NC(=O)c3ccccc3)cc2)c(=O)o1 | 88% | inactive |  |  |  | IC50 ([1]; read-out: IC50): 0.62 µM; IC50 ([1]; read-out: pIC50 (converted)): 0.617 µM; IC50 ([2]; read-out: IC50): 0.56 µM |
| COc1nn(Cc2ccc(NC(C)=O)cc2)c(=O)o1 |  | inactive | 37% | 16% | inactive |  |
| COc1nn(Cc2cccc(NC(C)=O)c2)c(=O)o1 |  | inactive | inactive | 12% | inactive |  |
| COc1cccc(Cn2nc(OC)oc2=O)c1 | 70% | inactive | inactive | 6% |  |  |
| COc1nn(Cc2cccc(NC(=O)c3ccccc3)c2)c(=O)o1 | 79% | inactive | inactive | 48% |  |  |
| O=C(N1CCC(=C2c3ccc(Cl)cc3CCc3cccnc32)CC1)n1cncn1 |  |  |  |  |  | IC50 ([1]; cos-7, read-out: IC50): 7.24 µM; IC50 ([2]; hek293, read-out: IC50): 0.046 µM; IC50 ([7]; hek293): 1.78 µM |
| COc1nn(Cc2cccc(Cl)c2)c(=O)o1 | 52% | inactive | 37% | 43% |  |  |
| COc1nn(Cc2cccc(-c3ccccc3)c2)c(=O)o1 |  |  |  |  | inactive |  |
| COc1nn(Cc2ccccc2[N+](=O)[O-])c(=O)o1 | 57% | inactive | 36% | 43% |  |  |
| COc1nn(Cc2ccc([N+](=O)[O-])cc2)c(=O)o1 |  | inactive | 18% | 36% | inactive |  |
| Cc1c(C(=O)NN2CCCCC2)nn(-c2ccc(Cl)cc2Cl)c1-c1ccc(I)cc1 |  |  |  |  |  | inhibition [8]: 38% |
| COc1nn(Cc2ccc(Oc3ccccc3)cc2)c(=O)o1 | 77% |  |  |  |  | pIC50 ([2]; hek293): 6.4 |
| COc1nn(Cc2cccc(Oc3ccccc3)c2)c(=O)o1 | 70% |  |  |  |  |  |
| COc1nn(Cc2ccc(-c3ccccc3)cc2)c(=O)o1 |  |  |  |  | inactive |  |
| CN(C(=O)Oc1nsnc1N1CCOCC1)C1CCCCCCC1 |  |  | 18% | inactive |  | pIC50 ([7]; hek293): 7.36; IC50 [9]: 0.0912 µM; IC50 [10]: 0.0871 µM; IC50 [11]: 0.0871 µM; IC50 [12]: 0.0933 µM |
| COc1nn(Cc2ccc(C#N)cc2)c(=O)o1 |  | inactive | inactive | 25% | inactive |  |
| O=c1oc(Oc2ccccc2)nn1Cc1cccc([N+](=O)[O-])c1 |  | inactive | 38% |  |  | IC50 ([2]; read-out: IC50): 3.31 µM; IC50 ([2]; read-out: pIC50 (converted)): 3.24 µM; IC50 [7]: 0.13 µM |
